The record followed here is ChEMBL document CHEMBL1649157, “Intracellular activity of antibiotics against Staphylococcus aureus in a mouse peritonitis model” (Antimicrob Agents Chemother, 2009).

In brackets after ≈: the same amount, converted by molar mass. Activity calls are given as the source filed them.

Data set [1] deals with Staphylococcus aureus. Briefly: Bactericidal activity against Staphylococcus aureus E19977 assessed as log reduction in cfu at 20 mg/liter after 24 hrs by time-kill study. In kind it is functional, organism-based. The method, boiled down:
(§1)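 In vitro kinetic model simulating antibiotic elimination without inoculum change. Exponential-phase E19977 was added at a final 10^6.3 CFU/ml. Starting drug concentration matched the human free peak, with the human half-life simulated. Samples were plated on 5% blood agar at 0, 2, 4, 6, 8, 12 and 24 h, with growth controls in each run. Results are shown as mean and range, n = 2.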

The subject of data set [2] is Staphylococcus aureus. Briefly: Bactericidal activity against Staphylococcus aureus E19977 assessed as log reduction in cfu at 2 mg/liter after 24 hrs by time-kill study. In kind it is functional, organism-based. The procedure, abridged: as §1
Data set [3] deals with Staphylococcus aureus. Briefly: Antibacterial activity against Staphylococcus aureus E19977 infected in NMRI mouse assessed as log reduction in extracellular bacterial cfu in peritoneum at 1 mg/kg, sc administered 2 hrs after infection measured after 4 hrs. In kind it is functional, organism-based. More on the design: dose 1 mg/kg. The method, boiled down: (§2)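 Female NMRI mice (25–30 g) were infected i.p. with 0.5 ml of 10^7.7 CFU/ml in 5% mucin. […] Pooled washes were split into total, extracellular and intracellular fractions by 300 × g spin, lysostaphin, HBSS washes and water lysis. Counts were compared with untreated mice.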

Data set [4] deals with Staphylococcus aureus. Briefly: Bactericidal activity against Staphylococcus aureus E19977 assessed as log reduction in cfu at 0.5 mg/liter after 24 hrs by time-kill study. In kind it is functional, organism-based. The method, boiled down:
as §1

A short description of data set [5]: Half life in human at 1000 mg, po. In kind it is ADME, organism-based. The note with it: in vivo.
Data set [6] concerns Staphylococcus aureus. Briefly: Antibacterial activity against Staphylococcus aureus E19977 infected in NMRI mouse assessed as log reduction in bacterial cfu in peritoneum at 1 mg/kg, sc administered 2 hrs after infection measured after 4 hrs. More on the design: dose 1 mg/kg. In kind it is functional, organism-based. The procedure, abridged:
as §2

The subject of data set [7] is Serum. Briefly: Protein binding in human serum at 1000 mg, po. In kind it is ADME, organism-based. The note with it: in vivo.
The test system of data set [8] is Staphylococcus aureus. Briefly: Bacteriostatic activity against Staphylococcus aureus E19977 assessed as log reduction in cfu at 0.5 mg/liter upto 8 hrs by time-kill study. In kind it is functional, organism-based.
Data set [9] deals with Staphylococcus aureus. Briefly: Antibacterial activity against Staphylococcus aureus E19977 infected in NMRI mouse assessed as log reduction in intracellular bacterial cfu in peritoneum at 1 mg/kg, sc administered 2 hrs after infection measured after 4 hrs. In kind it is functional, organism-based. The arrangement: dose 1 mg/kg. The procedure, abridged: as §2
For data set [10], the system named is Staphylococcus aureus. Briefly: Bactericidal activity against Staphylococcus aureus E19977 assessed as log reduction in cfu at 1.5 mg/liter after 24 hrs by time-kill study. In kind it is functional, organism-based. The procedure, abridged: as §1
In data set [11] the test system is Staphylococcus aureus. Briefly: Bactericidal activity against Staphylococcus aureus E19977 assessed as log reduction in cfu at 9 mg/liter after 24 hrs by time-kill study. In kind it is functional, organism-based. The method, boiled down: as §1
Data set [12] concerns Staphylococcus aureus. Briefly: Antibacterial activity against Staphylococcus aureus E19977 by Etest. It counts as functional.
Data set [13] can be described thus: Cmax in human at 1000 mg, po. The settings on record: in vivo. In kind it is ADME, organism-based. The arrangement: dose 1000 mg, route oral.
Data set [14] deals with Staphylococcus aureus. Briefly: Antibacterial activity against Staphylococcus aureus E19977 infected in NMRI mouse assessed as log reduction in bacterial cfu in peritoneum at 200 mg/kg, sc administered 2 hrs after infection measured after 4 hrs. It counts as functional, organism-based. The arrangement: dose 200 mg/kg. The procedure, abridged:
(§3)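 Dose–response in i.p.-infected NMRI mice (mucin adjuvant). Single doses of 200, 60, 30, 20 or 10 mg/kg were given 2 h after inoculation, with 4–16 mice per group. Peritoneal wash was sampled 4 h later and split by lysostaphin/centrifugation into total, extra- and intracellular counts, then expressed as Δlog10 CFU/ml against log dose. Vehicle controls were plotted as 0.3 mg/kg. Hill fit (variable slope); static dose interpolated.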

In data set [15] the test system is Staphylococcus aureus. Briefly: Bactericidal activity against Staphylococcus aureus E19977 assessed as log reduction in cfu at 2 mg/liter upto 24 hrs by time-kill study. It counts as functional. The procedure, abridged:
(§4)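 Clinical bacteremia isolate (penicillin-resistant, methicillin-susceptible). Exponential-phase bacteria were placed in an in vitro kinetic model that simulates drug elimination without changing the inoculum. The starting drug level matched the human free peak serum concentration after a single dose, with simulated human elimination half-life. Samples were taken at 0, 2, 4, 6, 8, 12 and 24 h, with growth controls in each run.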

Data set [16] relates to Staphylococcus aureus. Briefly: Bactericidal activity against Staphylococcus aureus E19977 assessed as log reduction in cfu at 20 mg/liter upto 24 hrs by time-kill study. In kind it is functional. The procedure, abridged: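 In vitro kinetic model: exponential-phase bacteria at a final 10^6.3 CFU/ml were exposed to a starting concentration set to the human free peak level. Elimination followed the simulated human half-life. Samples were taken at 0, 2, 4, 6, 8, 12 and 24 h and counted on 5% blood agar (detection limit 25 CFU/ml). Growth controls were included; n = 2.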

Data set [17] has as its system Staphylococcus aureus. Briefly: Antibacterial activity against Staphylococcus aureus E19977 infected in NMRI mouse assessed as log reduction in intracellular bacterial cfu in peritoneum at 200 mg/kg, sc administered 2 hrs after infection measured after 4 hrs. In kind it is functional, organism-based. The arrangement: dose 200 mg/kg. The method, boiled down:
as §3

Data set [18] concerns Staphylococcus aureus. Briefly: Bactericidal activity against Staphylococcus aureus E19977 assessed as log reduction in cfu at 1.5 mg/liter upto 24 hrs by time-kill study. In kind it is functional. The procedure, abridged: as §4
Data set [19] is described as follows: Half life in human at 1000 mg, im. It counts as ADME, organism-based. The note with it: in vivo.
Data set [20] has as its system Staphylococcus aureus. Briefly: Bactericidal activity against Staphylococcus aureus E19977 assessed as log reduction in cfu at 2 mg/liter after 12 hrs by time-kill study. It counts as functional. The procedure, abridged:
as §4

The nature of data set [21]: Cmax in human at 1000 mg, im. In kind it is ADME, organism-based. The arrangement: dose 1000 mg, route […]. The settings on record: in vivo.
For data set [22], the system named is Serum. Briefly: Protein binding in human serum at 1000 mg, im. It counts as ADME, cell-free.
The subject of data set [23] is Staphylococcus aureus. Briefly: Antibacterial activity against Staphylococcus aureus E19977 infected in NMRI mouse assessed as log reduction in extracellular bacterial cfu in peritoneum at 200 mg/kg, sc administered 2 hrs after infection measured after 4 hrs. It counts as functional, organism-based. The arrangement: dose 200 mg/kg. The method, boiled down:
as §3

The half-life is how long it takes for the measured level to halve. A high value points to slow decline. A word on the MIC: it is the smallest concentration in the dilution series that meets the test's criterion for growth inhibition. The term Cmax denotes the highest concentration seen after dosing. Turning to `CC[C@H]1OC(=O)[C@H](C)[C@@H](O[C@H]2C[C@@](C)(OC)[C@@H](O)[C@H](C)O2)[C@H](C)[C@@H](O[C@@H]2O[C@H](C)C[C@H](N(C)C)[C@H]2O)[C@](C)(O)C[C@@H](C)CN(C)[C@H](C)[C@@H](O)[C@]1(C)O` [AZITHROMYCIN], the outcome in the data set with Staphylococcus aureus [1], with Staphylococcus aureus [2], in the data set with Staphylococcus aureus [3], in the data set on Staphylococcus aureus [4], with Staphylococcus aureus [6] and in the data set on Staphylococcus aureus [9] was inactive. Further, the outcome in the data set on Staphylococcus aureus [10] and in the data set on Staphylococcus aureus [11] was inactive. Besides, the half-life in [5] was 10 h. The compound further returned an Activity in the data set with Serum [7] of 50%. Moreover, the result in the data set with Staphylococcus aureus [8] was Active. In the data set on Staphylococcus aureus [12], this compound showed an MIC of 0.5 µg/mL (≈ 0.668 µM). The Cmax in data set [13] came to 1000 ng/mL.
In the case of `CO/N=C(\C(=O)N[C@@H]1C(=O)N2C(C(=O)O)=C(COC(N)=O)CS[C@H]12)c1ccco1` [CEFUROXIME], the outcome in the data set on Staphylococcus aureus [14] and in the data set on Staphylococcus aureus [23] was Active. Also, the outcome in the data set with Staphylococcus aureus [1], in the data set with Staphylococcus aureus [2], with Staphylococcus aureus [4], in the data set with Staphylococcus aureus [17], in the data set with Staphylococcus aureus [10] and in the data set on Staphylococcus aureus [11] was inactive. Moreover, the FC with Staphylococcus aureus [15] is 2; in the data set with Staphylococcus aureus [16], above 2; in the data set with Staphylococcus aureus [18], 2; with Staphylococcus aureus [20], 2. For the same compound, the half-life in data set [19] is 1.5 h. This compound also gave an MIC against Staphylococcus aureus [12] of 2 µg/mL (≈ 4.71 µM). In addition, in data set [21], the Cmax was 26000 ng/mL. In addition, the Activity with Serum [22] stood at 30%.
